The source of these data is ChEMBL document CHEMBL3259611, “Suppression of inflammatory responses by handelin, a guaianolide dimer from Chrysanthemum boreale, via downregulation of NF-κB signaling and pro-inflammatory cytokine production” (J Nat Prod, 2014).

Holding throughout (assay type): functional
In assay [1] the test system is Rattus norvegicus. Kind of assay: Antiinflammatory activity in rat paw edema model assessed as inhibition of carrageenan-induced paw edema at 20 mg/kg, po administered 30 mins prior to carrageenan challenge measured after 4 hrs relative to vehicle-treated control. In short, it runs like this:
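Male Sprague–Dawley rats (150–170 g, 5 weeks old); compound dissolved in 0.5% CMC-Na and given orally 30 min before subplantar injection of 0.1 mL 1% carrageenan suspension in saline into the right hind paw, with saline injected into the left. Paw volume read by plethysmometer at 0 h and up to 6 h; n = 6.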
A general note: The carrageenan paw model is a standard test of acute inflammation.

Assay [2] relates to Mus musculus. As to the kind of experiment: Antiinflammatory activity in ICR mouse ear edema model assessed as inhibition of TPA-induced ear edema at 20 mg/kg, po administered 30 mins prior to TPA challenge measured after 4 hrs relative to vehicle-treated control. In short, it runs like this:
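ICR mice (male, 18−20 g, 5 weeks old) dosed orally 30 min before TPA (1.0 μg in 20 μL acetone) was applied to inner and outer surfaces of the right ear. Killed by cervical dislocation after 4 h. Edema taken as the weight of a 5 mm punch biopsy of the right ear over the left. Ear homogenates were Western blotted for iNOS, COX-2 and IL-1β.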

The test system of assay [3] is RAW264.7. As to the kind of experiment: Antiinflammatory activity in mouse RAW264.7 cells assessed as inhibition of LPS-induced nitric oxide production at 50 uM after 20 hrs by Griess assay relative to control. The settings on record: RAW264.7, 20 h. In short, it runs like this:
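Positive-control run in the same LPS (1 μg/mL, 20 h) RAW 264.7 system. Nitrite was quantified by Griess reaction at 540 nm against a sodium nitrite standard curve. Inhibition expressed relative to vehicle control.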

The test system of assay [4] is RAW264.7. As to the kind of experiment: Antiinflammatory activity in mouse RAW264.7 cells assessed as inhibition of LPS-induced PGE2 production at 20 uM administered 1 hr prior to LPS challenge measured after 20 hrs by EIA relative to control. In short, it runs like this: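 RAW 264.7 cells plated at 3 × 10^5 cells/mL, pretreated with compound for 1 h, then stimulated with 1 μg/mL LPS for 20 h. PGE2 in the supernatant was measured by immunoassay kit. Mean ± SD of triplicates.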

What is called inhibition in vivo is the percentage by which the read-out fell short of the control. For `COc1ccc2c(c1)c(CC(=O)O)c(C)n2C(=O)c1ccc(Cl)cc1` [INDOMETHACIN], the inhibition in vivo at 20 mg/kg in assay [1] was 51%; in assay [2] it was 53%.

What is called inhibition is the share of the control response that was lost under treatment. In the case of `CNC(=N)NCCC[C@H](N)C(=O)O` [TILARGININE], the inhibition at 50 µM in assay [3] is 74%.

As to `Cc1ccc(-c2cc(C(F)(F)F)nn2-c2ccc(S(N)(=O)=O)cc2)cc1` [CELECOXIB], the inhibition (INH) in assay [4] came out at 81%.
